Reference: PubChem BioAssay AID493228 (Broad Institute, 2011)
Values joined by “and” are separate entries in the source; they are usually repeats but may differ in a detail not shown here. Equal values may be shown once. Results filed as inconclusive are left out. Active and inactive are the calls of the source.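 How the source made its calls: active means fitted dose curve passes 500% activation at or below the top valid tested dose; inconclusive means no clear call, values can overlap the other calls; inactive means the rest, opposite-direction activity included.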

Key:
[1] = test system: U2OS HRE-luciferase reporter, iron medium, luminescence; test: HIF reporter activators, metal chelation test – cell-based, iron medium, luminescence, U2OS, dry powder, mechanism study for HIF activator project, dose response (AID 493228)
Summary of the method: (§1)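 system = U2OS 3×HRE-luciferase reporter cells | input = 6,000 cells/well | compound = 8 concentrations, 3-fold spacing | technique = luciferase luminescence with Steady-Glo reagent | buffer or medium = medium supplemented with ferric nitrate, 50 µM final | timing = 24 h cell plating, 24 h compound exposure, 37 °C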

[2] = as above; settings: U2OS HRE-luciferase reporter, iron medium, luminescence; at 38 µM (top of the series)
Summary of the method: as §1

SMILES | AC50 [1] | activation [2]
CC(Nc1nc(-c2ccccn2)nnc1-c1ccccc1)c1ccccc1 (stereo not given) | 23.2 µM | –
Cc1ccccc1CNc1nc(-c2ccccn2)nnc1-c1ccccc1 | 25 µM | –
Cn1c(NC(=O)c2cc(-c3ccccc3)on2)nc2ccccc21 | – | 4.17% (inactive)
C[C@H](Nc1nc(-c2ccccn2)nnc1-c1ccccc1)C1CCCCC1 | 18.9 µM | –
c1ccc(-c2nnc(-c3ccccn3)nc2NCC2CC2)cc1 | – | 392% (inactive)
Oc1ccc(CNC2CCc3ccccc32)c2cccnc12 (stereo not given) | – | -90.3% (inactive)
O=C(NCCN1CCOCC1)c1cc(-c2ccccc2)on1 | 12.4 µM | –
O=C(c1cc(-c2ccccc2)on1)N1CCN(c2ccncc2)CC1 | – | -9.52% (inactive)
c1ccc(-c2nnc(Nc3nc(-c4ccccn4)nnc3-c3ccccc3)s2)cc1 | – | 67% (inactive)
O=C(Nc1ccc2ccccc2n1)c1cc(-c2ccccc2)on1 | – | 10.3% (inactive)
Cc1ccc(NC(=O)c2cc(-c3ccccc3)on2)cn1 | – | -1.64% (inactive)
O=C(Nc1ncc2ccccc2n1)c1cc(-c2ccccc2)on1 | – | 196% (inactive)
Oc1ccc(CN2CCC3CCCCC3C2)c2cccnc12 (stereo not given) | – | -92.3% (inactive)
O=C(NCCCn1ccnc1)c1cc(-c2ccccc2)on1 | 6.23 µM | –
O=C(c1cc(-c2ccccc2)on1)N1CCC(N2CCCC2)CC1 | – | 0.413% (inactive)
CCCCNC(=O)c1cc(-c2ccccc2)on1 | 7.93 µM | –
Cc1cccc(CNc2nc(-c3ccccn3)nnc2-c2ccccc2)c1 | 17.3 µM | –
Cc1cccc(Nc2nc(-c3ccccn3)nnc2-c2ccccc2)n1 | – | 306% (inactive)
c1ccc(-c2nnc(-c3ccccn3)nc2N2CCC(N3CCOCC3)CC2)cc1 | 36 µM | –
O=C(NCCCO)c1cc(-c2ccccc2)on1 | 7.47 µM | –
CN(C)CCNC(=O)c1cc(-c2ccccc2)on1 | – | 36.8% (inactive)
Oc1ccc(CN2CCC(Cc3ccccc3)CC2)c2cccnc12 | – | 27% (inactive)
Cc1ccc(CNc2nc(-c3ccccn3)nnc2-c2ccccc2)cc1C | 13.6 µM | –
CC(C)(C)CCNC(=O)c1cc(-c2ccccc2)on1 | 23.1 µM | –
O=C(Nc1cnc2ccccc2c1)c1cc(-c2ccccc2)on1 | – | 26% (inactive)
c1ccc(-c2nnc(-c3ccccn3)nc2NCCc2ccccn2)cc1 | – | 460% (inactive)
N#CC1(c2ccccc2)CCN(Cc2ccc(O)c3ncccc23)CC1 | – | 10.5% (inactive)

SMILES | AC50 [1] | activation [2]
Cc1ccc(Nc2nc(-c3ccccn3)nnc2-c2ccccc2)cn1 | – | 473% (inactive)
CC(C)(C)c1ccc(CNc2nc(-c3ccccn3)nnc2-c2ccccc2)cc1 | – | 246% (inactive)
CC(C)(C)OC(=O)N1CCN(Cc2ccc(O)c3ncccc23)CC1 | – | 10.8% (inactive)
c1ccc(-c2nnc(-c3ccccn3)nc2NCC2CCOCC2)cc1 | – | 226% (inactive)
Cc1ccccc1CNC(=O)c1cc(-c2ccccc2)on1 | – | 40.9% (inactive)
Oc1ccc(CNC2Cc3ccccc3C2)c2cccnc12 | – | -87.7% (inactive)
O=C(Nc1nc2ccccc2s1)c1cc(-c2ccccc2)on1 | – | 22.7% (inactive)
c1ccc(-c2nnc(-c3ccccn3)nc2NCC2CCCCC2)cc1 | 18.2 µM | –
C[C@@H](Nc1nc(-c2ccccn2)nnc1-c1ccccc1)C1CCCCC1 | – | 419% (inactive)
Cc1ccc(CNC(=O)c2cc(-c3ccccc3)on2)cc1 | – | 13.2% (inactive)
Clc1cccc(CNc2nc(-c3ccccn3)nnc2-c2ccccc2)c1 | 17.9 µM | –
c1ccc(-c2nnc(-c3ccccn3)nc2N2CCC(C3CCCCC3)C2)cc1 (stereo not given) | – | 17.7% (inactive)
COc1cccc(CNc2nc(-c3ccccn3)nnc2-c2ccccc2)c1 | 22.8 µM | –
c1ccc(CNc2nc(-c3ccccn3)nnc2-c2ccccc2)cc1 | 17 µM | –
CC1CN(Cc2ccc(O)c3ncccc23)CC(C)O1 (stereo not given) | – | -85.2% (inactive)
O=C(NCCCN1CCOCC1)c1cc(-c2ccccc2)on1 | 12 µM | –
Oc1ccc(CN2CCc3ccccc3C2)c2cccnc12 | – | -88.2% (inactive) and -90.7% (inactive)
c1ccc(-c2nnc(-c3ccccn3)nc2Nc2cnc3ccccc3n2)cc1 | – | 299% (inactive)
c1ccc(-c2nnc(-c3ccccn3)nc2NCc2ccccn2)cc1 | 27.7 µM | –
O=C(NC1CCc2ccccc2C1)c1cc(-c2ccccc2)on1 (stereo not given) | – | 2.06% (inactive)
c1ccc(-c2nnc(-c3ccccn3)nc2N2CCC(c3ccccc3)C2)cc1 (stereo not given) | – | 313% (inactive)
O=C(Nc1nc(-c2ccccc2)cs1)c1cc(-c2ccccc2)on1 | – | -5.37% (inactive)
OCC1CCN(Cc2ccc(O)c3ncccc23)CC1 | – | -91.5% (inactive)
O=C(NCCN1CCCCC1)c1cc(-c2ccccc2)on1 | – | 64.1% (inactive)
CN1CCN(C(=O)c2cc(-c3ccccc3)on2)CC1 | – | 4.95% (inactive)
c1ccc(-c2nnc(-c3ccccn3)nc2NCCN2CCOCC2)cc1 | 31.7 µM | –
O=C(NC1Cc2ccccc2C1)c1cc(-c2ccccc2)on1 | – | 175% (inactive)

SMILES | AC50 [1] | activation [2]
CC(C)(C)CCNc1nc(-c2ccccn2)nnc1-c1ccccc1 | 17 µM and 16.2 µM | –
Cn1c(-c2ccccc2)cnc1NC(=O)c1cc(-c2ccccc2)on1 | – | 23.2% (inactive)
c1ccc(-c2ccc(CNc3nc(-c4ccccn4)nnc3-c3ccccc3)cc2)cc1 | 9.24 µM | –
C=CCNc1nc(-c2ccccn2)nnc1-c1ccccc1 | – | 288% (inactive)
Cn1c(-c2ccccc2)cnc1Nc1nc(-c2ccccn2)nnc1-c1ccccc1 | – | -7.02% (inactive)
c1ccc(-c2cccc(CNc3nc(-c4ccccn4)nnc3-c3ccccc3)c2)cc1 | – | 113% (inactive)
c1ccc(-c2csc(Nc3nc(-c4ccccn4)nnc3-c3ccccc3)n2)cc1 | – | 73.9% (inactive)
CN1CCN(c2nc(-c3ccccn3)nnc2-c2ccccc2)CC1 | – | 315% (inactive)
O=C(c1cc(-c2ccccc2)on1)N1CCC(N2CCOCC2)CC1 | – | 9.93% (inactive)
COc1ccccc1N1CCN(Cc2ccc(O)c3ncccc23)CC1 | – | -77.4% (inactive)
c1ccc(-c2cnc(Nc3nc(-c4ccccn4)nnc3-c3ccccc3)s2)cc1 | – | -26.9% (inactive)
O=C(NCCCCO)c1cc(-c2ccccc2)on1 | 2.72 µM | –
O=C(Nc1ncc(-c2ccccc2)o1)c1cc(-c2ccccc2)on1 | – | 22.7% (inactive)
CN(C)c1nc(-c2ccccn2)nnc1-c1ccccc1 | – | 80.9% (inactive)
O=C(NCc1ccccc1)c1cc(-c2ccccc2)on1 | – | 65.7% (inactive)
O=C(NCC1CC1)c1cc(-c2ccccc2)on1 | 7.37 µM | –
Cc1cccc(NC(=O)c2cc(-c3ccccc3)on2)n1 | – | 47.5% (inactive)
c1ccc(-c2nnc(-c3ccccn3)nc2Nc2nc3ccccc3s2)cc1 | – | -17.3% (inactive)
O=C(Nc1cn2ccccc2n1)c1cc(-c2ccccc2)on1 | – | 36% (inactive)
C[C@@H](Nc1nc(-c2ccccn2)nnc1-c1ccccc1)c1ccccc1 | 20.7 µM | –
c1ccc(-c2nnc(-c3ccccn3)nc2NCc2cccnc2)cc1 | – | 402% (inactive)
O=C(Nc1nnc(-c2ccccc2)s1)c1cc(-c2ccccc2)on1 | – | -5.78% (inactive)
OCCCNc1nc(-c2ccccn2)nnc1-c1ccccc1 | – | 310% (inactive)
COc1ccc(CNc2nc(-c3ccccn3)nnc2-c2ccccc2)cc1 | 14.3 µM | –
c1ccc(CCNc2nc(-c3ccccn3)nnc2-c2ccccc2)cc1 | 20.9 µM | –
c1ccc(-c2nnc(-c3ccccn3)nc2NCCCN2CCOCC2)cc1 | – | 168% (inactive)
